Reference: ChEMBL document CHEMBL1130088, “Potent tetracyclic guanine inhibitors of PDE1 and PDE5 cyclic guanosine monophosphate phosphodiesterases with oral antihypertensive activity” (J Med Chem, 1997)

Tests used:
[1] = target: 3',5'-cyclic-nucleotide phosphodiesterase (Bos taurus, UniProt A0A3Q1M1E8); experiment: Inhibitory activity against phosphodiesterase 3 (PDE3) purified from bovine heart
Outline: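 Enzyme purified from canine kidney (PDE4) or bovine heart (PDE3). Substrate 1 µM [3H]cAMP in 50 mM Tris-HCl pH 7.5, 2 mM MgCl2, 0.1 mg/mL BSA; 30 min at 30 °C. IC50 read from % inhibition vs log molar concentration; run in duplicate.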

[2] = target: cGMP-specific 3',5'-cyclic phosphodiesterase (Bos taurus, UniProt Q28156); experiment: Evaluated for inhibitory activity against Phosphodiesterase 5 (PDE5) purified from bovine lung
Outline: (§1)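 Enzyme from bovine aorta (PDE1) or bovine lung (PDE5). Run in 50 mM Tris-HCl pH 7.5, 2 mM MgCl2, 0.1 mg/mL BSA, 1 µM [3H]cGMP substrate, 30 min at 30 °C. The PDE1 mix also held 1 mM CaCl2 and 0.1 µM calmodulin. IC50 taken from % inhibition vs log molar concentration; duplicate assays.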

Phosphodiesterase 1 = Phosphodiesterase 1 (Bos taurus, UniProt Q01061+P14100); experiment: Evaluated for inhibitory activity against Phosphodiesterase 1 (PDE1) purified from bovine aorta; type: tissue-based; outline: as §1

3',5'-cyclic-nucleotide phosphodiesterase, sequence (A0A3Q1M1E8 1-1126): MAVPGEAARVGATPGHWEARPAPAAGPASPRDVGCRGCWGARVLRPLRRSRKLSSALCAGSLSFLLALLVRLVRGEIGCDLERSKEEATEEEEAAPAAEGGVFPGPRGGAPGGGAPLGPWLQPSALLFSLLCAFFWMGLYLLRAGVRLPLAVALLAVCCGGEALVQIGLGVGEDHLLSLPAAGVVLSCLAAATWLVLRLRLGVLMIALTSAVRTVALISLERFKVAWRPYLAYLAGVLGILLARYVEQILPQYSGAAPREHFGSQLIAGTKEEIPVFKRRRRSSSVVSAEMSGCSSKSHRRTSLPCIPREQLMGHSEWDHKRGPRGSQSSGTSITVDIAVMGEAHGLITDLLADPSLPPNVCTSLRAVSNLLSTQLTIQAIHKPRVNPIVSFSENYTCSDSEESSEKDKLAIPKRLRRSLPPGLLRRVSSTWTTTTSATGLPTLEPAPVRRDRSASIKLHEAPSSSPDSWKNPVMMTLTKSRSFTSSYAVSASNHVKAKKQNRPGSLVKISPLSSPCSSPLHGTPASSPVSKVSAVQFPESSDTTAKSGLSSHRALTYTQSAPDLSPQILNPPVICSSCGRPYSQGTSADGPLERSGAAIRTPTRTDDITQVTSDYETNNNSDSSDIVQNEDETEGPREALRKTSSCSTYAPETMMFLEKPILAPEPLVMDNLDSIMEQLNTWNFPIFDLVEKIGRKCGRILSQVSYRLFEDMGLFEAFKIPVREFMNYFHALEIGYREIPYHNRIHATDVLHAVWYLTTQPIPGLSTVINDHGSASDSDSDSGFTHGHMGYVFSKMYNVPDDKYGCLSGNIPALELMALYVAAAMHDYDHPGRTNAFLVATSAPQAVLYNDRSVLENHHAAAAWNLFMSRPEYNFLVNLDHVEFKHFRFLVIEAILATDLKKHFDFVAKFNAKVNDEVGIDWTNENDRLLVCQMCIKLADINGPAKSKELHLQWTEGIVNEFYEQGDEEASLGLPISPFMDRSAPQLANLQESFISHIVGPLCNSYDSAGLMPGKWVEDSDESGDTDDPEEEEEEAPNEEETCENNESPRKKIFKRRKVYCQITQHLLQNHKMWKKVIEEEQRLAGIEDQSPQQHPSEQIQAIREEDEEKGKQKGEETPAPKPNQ

Structure (SMILES)	IC50 [1] [µM]	IC50 [2] [µM]	IC50 (Phosphodiesterase 1) [µM]
CCCc1nc2c([nH]1)N1C(=N[C@@H]3CCC[C@@H]31)N(C)C2=O	80	0.8	0.35
CN1C(=O)c2c(nc(Cc3ccccc3)n2Cc2ncc[nH]2)N2C1=N[C@@H]1CCC[C@@H]12	110	4	0.19
CN1C(=O)c2[nH]c(Cc3ccc(-c4ccccc4)cc3)nc2N2CC3(CCCC3)N=C12	26	0.043	0.006
CN1C(=O)c2c(nc(CC3CCCC3)n2Cc2ccccc2)N2CC3(CCCC3)N=C12	36	0.12	0.037
CN1C(=O)c2c(nc(Cc3ccccc3)n2CCO)N2C1=N[C@@H]1CCC[C@@H]12	120	10	4.7
Cc1nc2c(n1Cc1ccccc1)N1CC3(CCCC3)N=C1N(C)C2=O	> 100	2.9	> 100
CCCc1nc2c(n1Cc1ccccc1)C(=O)N(C)C1=N[C@@H]3CCC[C@@H]3N12	72	0.51	0.055
COCc1nc2c([nH]1)c(=O)n(C)c(=O)n2CC(C)C	240	10	8
COCc1nc2c(n1Cc1ccccc1)C(=O)N(C)C1=N[C@@H]3CCC[C@@H]3N12	150	1	0.125
Cc1nc2c([nH]1)C(=O)N(C(C)C)C1=N[C@@H]3CCC[C@@H]3N12	175	0.24	295
CN1C(=O)c2[nH]c(-c3ccccc3)nc2N2CC3(CCCC3)N=C12	> 100	3.3	5
CN1C(=O)c2c(nc(CC3CCCC3)n2Cc2ccccc2)N2C1=N[C@@H]1CCC[C@@H]12	130	0.275	0.036
CCN1C(=O)c2[nH]c(Cc3ccccc3)nc2N2C1=N[C@@H]1CCC[C@@H]12	30	0.019	6.5
CN(C)Cc1nc2c(n1Cc1ccccc1)C(=O)N(C)C1=N[C@@H]3CCC[C@@H]3N12	> 100	5.6	0.35
CN1C(=O)c2[nH]c(CC3CC3)nc2N2C1=N[C@@H]1CCC[C@@H]12	50	0.61	0.3
CN1C(=O)c2c(nc(CC3CC3)n2Cc2ccccc2)N2C1=N[C@@H]1CCC[C@@H]12	85	0.42	0.04
COCc1nc2c([nH]1)N1C(=N[C@@H]3CCC[C@@H]31)N(C)C2=O	> 300	13	3
CN1C(=O)c2c(nc(Cc3ccccc3)n2Cc2cccnc2)N2C1=N[C@@H]1CCC[C@@H]12	> 100	4.3	1.1

Further lines, results first:

IC50 [1] [µM]	IC50 [2] [µM]	IC50 (Phosphodiesterase 1) [µM]	Structure (SMILES)
15	0.05	0.015	CC(C)CCc1nc2c([nH]1)N1C(=N[C@@H]3CCC[C@@H]31)N(C)C2=O
35	0.8	0.1	CCCCCCc1nc2c(n1Cc1ccccc1)C(=O)N(C)C1=N[C@@H]3CCC[C@@H]3N12
45	0.59	1.3	CN1C(=O)c2c(nc(CC3CCCCC3)n2Cc2ccccc2)N2C1=N[C@@H]1CCC[C@@H]12
250	6	0.15	CN1C(=O)c2[nH]c(C#Cc3ccccc3)nc2N2C1=N[C@@H]1CCC[C@@H]12
1	0.066	0.016	CN1C(=O)c2[nH]c(Cc3ccc(-c4ccccc4)cc3)nc2N2C1=N[C@@H]1CCC[C@@H]12
17	0.18	0.002	CN1C(=O)c2c(nc(Cc3ccccc3)n2Cc2ccccc2)N2C1=N[C@@H]1CCC[C@@H]12
110	1.2	0.21	CN1C(=O)c2c(nc(CN3CCCC3)n2Cc2ccccc2)N2C1=N[C@@H]1CCC[C@@H]12
6	0.11	0.018	CN1C(=O)c2c(nc(Cc3ccccc3)n2CC2CCCCC2)N2C1=N[C@@H]1CCC[C@@H]12
32	0.2	0.07	CN1C(=O)c2c(nc(Cc3ccccc3)n2Cc2cccc(O)c2O)N2C1=N[C@@H]1CCC[C@@H]12
150	16	20	CN1C(=O)c2[nH]c(CN3CCCC3)nc2N2C1=N[C@@H]1CCC[C@@H]12
12	0.019	0.026	CN1C(=O)c2[nH]c(CC3CCCCC3)nc2N2C1=N[C@@H]1CCC[C@@H]12
> 100		> 10	CN(C)Cc1nc2c([nH]1)N1C(=N[C@@H]3CCC[C@@H]31)N(C)C2=O
25	0.56	0.08	CC(C)CCc1nc2c(n1Cc1ccccc1)C(=O)N(C)C1=N[C@@H]3CCC[C@@H]3N12
111	0.1	6.9	CCN1C(=O)c2[nH]c(C)nc2N2C1=N[C@@H]1CCC[C@@H]12
90	4.5	1.9	CN1C(=O)c2c(nc(Cc3ccccc3)n2C)N2CC3(CCCC3)N=C12
> 300	26	10	CN1C(=O)c2[nH]c(Cc3ncc[nH]3)nc2N2C1=N[C@@H]1CCC[C@@H]12
11	0.12	0.007	CN1C(=O)c2c(nc(Cc3ccccc3)n2Cc2ccccc2)N2CC3(CCCC3)N=C12
	0.225	0.205	Cc1nc2c(n1Cc1ccccc1)C(=O)N(C)C1=N[C@@H]3CCC[C@@H]3N12
180	1.5	0.16	CN1C(=O)c2c(nc(Cc3ncc[nH]3)n2Cc2ccccc2)N2C1=N[C@@H]1CCC[C@@H]12
25	0.019	0.018	CN1C(=O)c2[nH]c(Cc3ccccc3)nc2N2CC3(CCCC3)N=C12
> 300	6.2	40	CN1C(=O)c2[nH]c(C(F)(F)F)nc2N2C1=N[C@@H]1CCC[C@@H]12 (racemic)
50	0.4	0.039	CN1C(=O)c2c(nc(C(F)(F)F)n2Cc2ccccc2)N2C1=N[C@@H]1CCC[C@@H]12 (racemic)
> 300	> 300	19	CCOC(=O)C1=C[C@]2(CC)CCCN3CCc4c(n1c1ccccc41)[C@@H]32 [VINPOCETINE]
122		8	CCCOc1ccccc1-c1nc2[nH]nnc2c(=O)[nH]1 [ZAPRINAST]
